Rows were chosen to be rich in hits. Some 3.5% of all compounds tested hit in one or more screens of this group.
RGS4 pot – potentiators or activators of RGS4; hit rate 0.92% among 310,000; HEK293 M3R/inducible RGS4, carbachol calcium flux Fluo4; stronger effect = lower value; B-score at 10 µM;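 active = B-score of the integrated calcium signal more than 4 SD below the library mean, with starting fluorescence not abnormally high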;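 also: negative B-score means reduced calcium response which marks RGS4 activation or potentiation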
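Assay system: HEK293 FlpIn-TREx cells, stable M3R, doxycycline-inducible RGS4 / Probe or stimulus: carbachol, ECmax concentration / Times: overnight RGS4 induction, 30 min dye load 37 °C, 20 min compound RT / Signal: kinetic calcium fluorescence imaging with Fluo4-AM dye, 2 µM / Measure: Agonist-evoked peak-minus-minimum fluorescence over baseline, integrated ratio, B score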
MrgX1 PAM – human MrgX1 positive allosteric modulation, primary screen. hit rate 0.63% among 310,000. B-score at 10 µM. AID 588675. MrgX1-HEK293, Fluo-4 calcium flux, FDSS; stronger effect = higher value. Q96LB2;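 active = plate-corrected calcium response at least 3 library SD above typical, normal starting fluorescence, not activating the receptor alone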;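 also: compound read alongside a low EC10 to EC30 dose of BAM8-22 agonist; peak minus trough fluorescence over baseline measured at the second addition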
Target sequence (Q96LB2 whole entry, looked up): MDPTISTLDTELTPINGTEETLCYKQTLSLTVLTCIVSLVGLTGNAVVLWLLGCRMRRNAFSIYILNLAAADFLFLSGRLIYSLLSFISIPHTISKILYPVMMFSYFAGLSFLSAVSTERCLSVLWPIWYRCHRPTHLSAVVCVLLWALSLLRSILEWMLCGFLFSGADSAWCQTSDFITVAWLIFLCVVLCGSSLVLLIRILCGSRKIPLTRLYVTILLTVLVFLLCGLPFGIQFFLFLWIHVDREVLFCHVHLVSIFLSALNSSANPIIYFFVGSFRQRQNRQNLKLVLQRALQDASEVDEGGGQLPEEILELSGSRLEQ
RGS4 inh – human RGS4 inhibition; HEK293 M3R/RGS4 inducible, Fluo-4 calcium flux; stronger effect = higher value; triggered by carbachol at its EC20; B-score at 10 µM; hit rate 0.45% among 310,000; AID 463165;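 active = B-score, a plate-corrected calcium signal, over three deviations above library mean, with baseline fluorescence within five deviations of library mean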;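 also: RGS4 expression induced by doxycycline in cells with stable M3 receptor; B-score is computed from the integrated fluorescence ratio over baseline after carbachol; higher B-score means a larger calcium signal and so more RGS4 inhibition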
Target sequence (P49798 whole entry, looked up): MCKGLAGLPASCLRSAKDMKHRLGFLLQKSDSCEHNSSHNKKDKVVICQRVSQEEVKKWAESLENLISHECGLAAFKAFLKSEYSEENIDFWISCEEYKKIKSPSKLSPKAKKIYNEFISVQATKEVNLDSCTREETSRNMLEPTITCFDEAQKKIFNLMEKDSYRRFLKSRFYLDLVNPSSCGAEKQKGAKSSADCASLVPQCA
MrgX1 agonist – agonists of human MrgX1 receptor. hit rate 0.44% among 310,000. AID 588627. MrgX1-HEK293 cells, Fluo-4 calcium fluorescence, agonist mode; stronger effect = higher value. B-score at 10 µM;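 active = calcium response B-score plate-corrected fluorescence ratio at least 3 library SD, with starting fluorescence B-score inside 5 SD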
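Test system: HEK293 cells stably expressing human MrgX1 receptor; amount: 15,000 cells per well; doses: compound delivered in addition one of three; times: overnight plating before 1 h dye loading; detection: Fluo-4 NW calcium-flux fluorescence, kinetic read; read-out basis: B-scored fluorescence response ratio; controls: positive and negative controls per plate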
MrgX1 antagonist – human MrgX1 receptor antagonism, primary screen; Q96LB2; MRGX1-HEK293 calcium flux, Fluo-4, BAM8-22 antagonism; stronger effect = lower value; B-score at 10 µM; hit rate 1.3% among 310,000;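 active = calcium-response B-score plate-corrected more than 3 library SD below zero, starting fluorescence within 5 deviations, no agonist response on first addition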;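 also: peak minus trough fluorescence over baseline after final BAM8-22 challenge near maximal dose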
Active calls of the source: *.

`COc1ccc(/C=C2\SC(N3CCc4ccccc4C3)=NC2=O)cc1` gave RGS4 pot inactive, MrgX1 PAM inactive, RGS4 inh inactive, MrgX1 agonist inactive and MrgX1 antagonist -4.7*.
Screening CCCC(C)NC(=O)CSc1nc2ccc(C)cc2[nH]1 (stereo unspecified) returned RGS4 pot inactive, MrgX1 PAM inactive, RGS4 inh inactive, MrgX1 agonist inactive and MrgX1 antagonist inactive.
For COc1ccccc1NS(=O)(=O)c1cccc(C(=O)NCC(c2ccccc2OC)N2CCCC2)c1 (stereo unspecified) the results were RGS4 pot inactive, MrgX1 PAM inactive, RGS4 inh inactive, MrgX1 agonist inactive and MrgX1 antagonist -5.7*.
`Cc1ccc(-n2c(C)cc(/C=c3/sc4nc5ccccc5n4c3=O)c2C)cc1` gave RGS4 pot inactive, MrgX1 PAM inactive, RGS4 inh inactive, MrgX1 agonist inactive and MrgX1 antagonist inactive.
Screening Cc1c(C(=O)/C=C/c2cccs2)oc2ccc(F)cc12 returned RGS4 pot inactive, MrgX1 PAM inactive, RGS4 inh inactive, MrgX1 agonist inactive and MrgX1 antagonist -6*.
COc1ccc(C(=O)CCN2CCN(c3ccccc3OC)CC2)cc1 was read as RGS4 pot inactive, MrgX1 PAM inactive, RGS4 inh inactive, MrgX1 agonist inactive and MrgX1 antagonist inactive.
For CCOC1Cc2ccccc2N(C(N)=O)c2ccccc21 (stereo unspecified) the results were RGS4 pot inactive, MrgX1 PAM inactive, RGS4 inh inactive, MrgX1 agonist inactive and MrgX1 antagonist inactive.
For COc1ccc(-c2cc(C(=O)Nc3ccc(F)cc3F)no2)cc1 the results were RGS4 pot inactive, MrgX1 PAM inactive, RGS4 inh inactive, MrgX1 agonist inactive and MrgX1 antagonist inactive.
For CCOC(=O)CSc1[nH]c2cc(OC)ccc2c1[N+](=O)[O-] the results were RGS4 pot inactive, MrgX1 PAM inactive, RGS4 inh inactive, MrgX1 agonist inactive and MrgX1 antagonist inactive.
For CCOC(=O)CC(NS(=O)(=O)Cc1ccccc1)c1ccc(C)cc1 (stereo unspecified) the results were RGS4 pot inactive, MrgX1 PAM inactive, RGS4 inh inactive, MrgX1 agonist inactive and MrgX1 antagonist inactive.
Screening O=C(NCCO)Nc1ccc2nc(-c3ccco3)c(-c3ccco3)nc2c1 returned MrgX1 PAM inactive, MrgX1 agonist 28* and MrgX1 antagonist inactive.
For Cc1ccc(N(CC(O)CN2C(=O)NC(C)(C)C2=O)S(=O)(=O)c2ccc([N+](=O)[O-])cc2)cc1 (stereo unspecified) the results were RGS4 pot inactive, MrgX1 PAM inactive, RGS4 inh inactive, MrgX1 agonist inactive and MrgX1 antagonist inactive.
For O=C(NCCN1C(=O)S/C(=C\c2cccs2)C1=O)[C@H](Cc1ccccc1)N1C(=O)c2ccccc2C1=O the results were RGS4 pot inactive, MrgX1 PAM inactive, RGS4 inh inactive, MrgX1 agonist inactive and MrgX1 antagonist -8.4*.
For Cc1ccccc1N1C(=O)C2C3C=CC(C2C1=O)N(C)C3=O (stereo unspecified) the results were RGS4 pot inactive, MrgX1 PAM inactive, RGS4 inh inactive, MrgX1 agonist inactive and MrgX1 antagonist inactive.
For Cc1cc(/C=C2\SC(=S)N(C)C2=O)c(C)n1-c1cccc(O)c1 the results were RGS4 pot inactive, MrgX1 PAM inactive, RGS4 inh inactive, MrgX1 agonist inactive and MrgX1 antagonist -5.7*.
`O=C(NN1C(=O)c2ccccc2NC1c1ccoc1)c1ccc([N+](=O)[O-])cc1` (stereo unspecified) gave RGS4 pot inactive, MrgX1 PAM inactive, RGS4 inh inactive, MrgX1 agonist inactive and MrgX1 antagonist -4.6*.
For O=C(N/N=C/c1cc(Br)ccc1OC(=O)c1ccc(Br)cc1)c1ccncc1 the results were RGS4 pot inactive, MrgX1 PAM inactive, RGS4 inh inactive, MrgX1 agonist inactive and MrgX1 antagonist inactive.
For O=c1c2ccc(Cl)cc2nc(-c2ccc([N+](=O)[O-])cc2)n1O the results were RGS4 pot inactive, MrgX1 PAM inactive, RGS4 inh inactive, MrgX1 agonist 54* and MrgX1 antagonist inactive.
`CCOC(=O)CSc1nc2c(sc(=S)n2-c2ccccc2OC)c(=O)n1Cc1ccco1` gave RGS4 pot inactive, MrgX1 PAM inactive, RGS4 inh inactive, MrgX1 agonist 40* and MrgX1 antagonist inactive.
For COc1cc2c(cc1OC)C(c1cc(C)ccc1C)CC(=O)N2 (stereo unspecified) the results were RGS4 pot inactive, MrgX1 PAM inactive, RGS4 inh inactive, MrgX1 agonist inactive and MrgX1 antagonist inactive.
`NC(=O)N/N=C/c1ccccc1OCC(=O)NCc1ccccc1` gave RGS4 pot inactive, MrgX1 PAM inactive, RGS4 inh inactive, MrgX1 agonist inactive and MrgX1 antagonist -4.8*.
Screening CCn1c(CCC(=O)O)nc2cc(S(=O)(=O)N(C)C)ccc21 returned RGS4 pot inactive, MrgX1 PAM inactive, RGS4 inh inactive, MrgX1 agonist inactive and MrgX1 antagonist inactive.
Screening CCOc1cc(/C=C2\C(=N)N3N=C(C)SC3=NC2=O)ccc1OCCOc1cccc(OC)c1 returned RGS4 pot inactive, MrgX1 PAM inactive, RGS4 inh inactive, MrgX1 agonist inactive and MrgX1 antagonist inactive.
`CC(C)(C)C1CCC(C(=O)OCC(=O)N2CCN(C(=O)c3ccco3)CC2)CC1` (stereo unspecified) gave RGS4 pot inactive, MrgX1 PAM inactive, RGS4 inh inactive, MrgX1 agonist inactive and MrgX1 antagonist inactive.
O=C(O/N=C1/CCSc2ccccc21)c1ccccc1 was read as RGS4 pot inactive, MrgX1 PAM 8.9*, RGS4 inh inactive, MrgX1 agonist inactive and MrgX1 antagonist inactive.
For CCC1C(=O)C(CC)C(c2ccccc2)NC1c1ccccc1 (stereo unspecified) the results were RGS4 pot inactive, MrgX1 PAM inactive, RGS4 inh inactive, MrgX1 agonist inactive and MrgX1 antagonist inactive.
Cc1ccc(S(=O)(=O)c2nnn3c2nc(NC2CCN(Cc4ccccc4)CC2)c2ccccc23)cc1C was read as RGS4 pot inactive, MrgX1 PAM 8.3*, RGS4 inh inactive, MrgX1 agonist inactive and MrgX1 antagonist -11*.
`CCN1C(=O)/C(=C2\SC(=S)N(NC(=O)c3ccccc3O)C2=O)c2ccccc21` gave RGS4 pot inactive, MrgX1 PAM 15*, RGS4 inh inactive, MrgX1 agonist inactive and MrgX1 antagonist inactive.
For CC(=O)c1ccc(-n2cc(-c3ccc(C(C)(C)C)cc3)[n+]3c2SCCC3)cc1 the results were RGS4 pot -9.6*, MrgX1 PAM inactive, RGS4 inh inactive, MrgX1 agonist inactive and MrgX1 antagonist inactive.
Screening COc1ccc2[nH]c(C(=O)N3CCC(n4nccc4NC(=O)C4CC4)CC3)c(C)c2c1 returned RGS4 pot inactive, MrgX1 PAM inactive, RGS4 inh inactive, MrgX1 agonist inactive and MrgX1 antagonist inactive.

Compound activity (PubChem BioAssay)
